From ChEMBL document CHEMBL4665631, “Synthesis and biological evaluation of paclitaxel and vorinostat co-prodrugs for overcoming drug resistance in cancer therapy in vitro” (Bioorg Med Chem, 2019)
Calls of active or inactive are those of the source. No cut-off for these calls is given here.

How the values were obtained:
[1] = system: HCT-116; test: Cytotoxicity against human HCT-116 cells after 72 hrs by SRB assay; type: functional, cell-based; conditions: HCT-116, 72 h
[2] = system: NCI/ADR-RES; test: Cytotoxicity against human MCF7/ADR cells after 72 hrs by SRB assay; type: functional, cell-based
[3] = Stability in PBS at pH 6 assessed as compound remaining after 24 hrs by HPLC analysis; type: physicochemical; conditions: read-out: Stabilty
Summary of the method: (§1)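 Co-prodrug stock diluted in 10 mM PBS at pH 7.4 or 6.0 and held at 37 °C. Sampled at 0.5, 1, 2, 3, 4, 6, 12 and 24 h. Intact co-prodrug, released PTX and released SAHA resolved by RP-HPLC. Amounts taken from external-standard concentration curves.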

[4] = Retention time of the compound by HPLC method; type: physicochemical
Summary of the method: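 Reversed-phase HPLC with a gradient of acetonitrile and water, both containing 0.1% formic acid, at 1 mL/min. Gradient ran 5% to 95% acetonitrile over 0–15 min, then held at 95% from 15 to 25 min. Injection volume 50 µL.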

[5] = Half life in mouse plasma by HPLC analysis; type: ADME, cell-free
Summary of the method: (§2)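 Co-prodrug diluted into human or mouse plasma and incubated at 37 °C. Sampled at 0.5, 1, 2, 3, 4, 5 and 6 h. Each aliquot quenched with an equal volume of cold acetonitrile and centrifuged. Supernatant analysed by RP-HPLC, with compounds quantified against an external-standard concentration–area curve.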

[6] = system: MCF7; test: Cytotoxicity against human MCF7 cells after 72 hrs by SRB assay; type: functional, cell-based; conditions: MCF7, 72 h
[7] = Half life in human plasma by HPLC analysis; type: ADME, cell-free; summary of the method: as §2
[8] = target: T1, Histone deacetylase (Homo sapiens) (UniProt Q13547+O15379+Q9UBN7+Q92769+Q9UQL6+Q8WUI4+Q9BY41+Q96DB2+P56524+Q9UKV0+Q969S8); test: Inhibition of HDAC in human MCF7 cells assessed as increase in tubulin acetylation measured after 10 to 24 hrs by Western blot analysis; type: cell-based; conditions: time hrs 10-24
Summary of the method: (§3)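 Cells in logarithmic phase seeded in 6-well plates and cultured overnight. Compound exposure at 37 °C for 10 h and 24 h, with untreated cells as control. Cells lysed in RIPA buffer and lysates boiled. Proteins separated by SDS-PAGE and semidry-transferred to nitrocellulose. Membranes probed with primary antibody overnight at 4 °C, then HRP-conjugated secondary antibody for 1 h at room temperature. Detection by chemiluminescence imaging.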

[9] = Drug degradation in PBS assessed as SAHA release at pH 7.4 after 48 hrs by HPLC analysis; conditions: buffer, pH 7.4, 48 h
[10] = Half life of compound in PBS buffer at pH 7.4 by HPLC analysis; type: physicochemical; summary of the method: as §1
[11] = target: T1, Histone deacetylase (Homo sapiens); test: Inhibition of HDAC in human MCF7/ADR cells assessed as increase in tubulin acetylation measured after 10 to 24 hrs by Western blot analysis; type: cell-based; conditions: NCI/ADR-RES, time hrs 10-24; summary of the method: as §3
[12] = Drug degradation in PBS assessed as PTX release at pH 7.4 after 48 hrs by HPLC analysis; conditions: buffer, pH 7.4, 48 h
[13] = target: T1, Histone deacetylase (Homo sapiens); test: Inhibition of HDAC in human HCT-116 cells assessed as increase in tubulin acetylation measured after 10 to 24 hrs by Western blot analysis; type: cell-based; conditions: time hrs 10-24; summary of the method: as §3

Row | remaining at 24 h [3] [%] | Retention_time [4] [min] | half-life [5] [min] | half-life [7] [min] | inhibition [8] | Drug degradation [9] [%] | half-life [10] [min] | inhibition [11] | Drug degradation [12] [%] | inhibition [13] | Compound | IC50 [1] [nM] | IC50 [2] [µM] | IC50 [6] [nM]
1 | > 85 | 14.62 | 30 | 30 | Active | 56.8 | 120 | Active | 50.3 | Active | CC(=O)O[C@H]1C(=O)[C@@]2(C)[C@H]([C@H](OC(=O)c3ccccc3)[C@]3(O)C[C@H](OC(=O)[C@H](OC(=O)CNC(=O)ONC(=O)CCCCCCC(=O)Nc4ccccc4)[C@@H](NC(=O)c4ccccc4)c4ccccc4)C(C)=C1C3(C)C)[C@]1(OC(C)=O)CO[C@@H]1C[C@@H]2O | 9.55 | 1.38 | 1.5
2 | – | 8.42 | – | – | – | – | – | – | – | – | O=C(CCCCCCC(=O)Nc1ccccc1)NO [VORINOSTAT] | – | – | –

The remaining lines, values behind:

Row | Compound | remaining at 24 h [3] [%] | Retention_time [4] [min] | half-life [5] [min] | half-life [7] [min] | inhibition [8] | Drug degradation [9] [%] | half-life [10] [min] | inhibition [11] | Drug degradation [12] [%] | inhibition [13] | IC50 [1] [nM] | IC50 [2] [µM] | IC50 [6] [nM]
3 | CC(=O)O[C@H]1C(=O)[C@@]2(C)[C@H]([C@H](OC(=O)c3ccccc3)[C@]3(O)C[C@H](OC(=O)[C@H](OC(=O)CCC(=O)ONC(=O)CCCCCCC(=O)Nc4ccccc4)[C@@H](NC(=O)c4ccccc4)c4ccccc4)C(C)=C1C3(C)C)[C@]1(OC(C)=O)CO[C@@H]1C[C@@H]2O | > 85 | 15.06 | 30 | 30 | – | – | – | – | – | – | 144 | 4.02 | 62.4
4 | CC(=O)O[C@H]1C(=O)[C@@]2(C)[C@H]([C@H](OC(=O)c3ccccc3)[C@]3(O)C[C@H](OC(=O)[C@H](O)[C@@H](NC(=O)c4ccccc4)c4ccccc4)C(C)=C1C3(C)C)[C@]1(OC(C)=O)CO[C@@H]1C[C@@H]2O [PACLITAXEL] | – | 13.81 | – | – | Active | – | – | Active | – | Active | – | > 10 | < 1.5
5 | CC(=O)O[C@H]1C(=O)[C@@]2(C)[C@H]([C@H](OC(=O)c3ccccc3)[C@]3(O)C[C@H](OC(=O)[C@H](OC(=O)CCC(=O)O)[C@@H](NC(=O)c4ccccc4)c4ccccc4)C(C)=C1C3(C)C)[C@]1(OC(C)=O)CO[C@@H]1C[C@@H]2O | – | 13.63 | – | – | – | – | – | – | – | – | – | – | –
